The results in this text go back to the RNAGym collection of RNA variant scans (doi:10.1126/science.aae0568).

Variants at the floor of the assay were thinned out.

B1: tRNA (parent)
chain: GUUCCGUUGGCGUAAUGGUAACGCGUCUCCCUCCUAAGGAGAAGACUGCGGGUUCGAGUCCCGUACGGAACG

The series covers variants of B1. Briefly: yeast fitness relative to wild type (ratio to wild type); higher = fitter; tRNA-Arg(CCU), competitive growth, 37 C, YPD. A digest of the protocol: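 The tRNA-Arg(CCU) gene variants were made by chemical synthesis with a 3% per-site mutation rate at 69 sites and inserted at the native genomic locus of Saccharomyces cerevisiae. After pooling, the strains were competed in YPD at 37°C for 24 hours in six parallel replicates. Gene amplicons from the start population and each end population were read by 100-nucleotide paired-end sequencing, and Darwinian fitness relative to wild type was taken from genotype frequency changes. Genotypes needed ≥ 100 starting reads, and estimates < 0.5 were set to 0.5.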
Consider GUUCUGUUGGCGUAACGGUGACGCGUCUACCUCCUAAGGAGAAGACUGCGGGUUCGAGUCCCGUACGGAACG [C5U U16C A20G C29A], for which the yeast fitness is at most 0.5. For GUUCUGUAGGCGUAAUGGUAACGCGUCUCCCUCCUAAGGAGAAGACUGCGGGUUCGAGGCCCGUACGGAACG [C5U U8A U59G], the yeast fitness is at most 0.5. On to GUUCUGUUGGCGAAAUGGUAACGCGUGUCCCUCCUAAGGAGAAGACUGCGGGUUCGAGUCCCGUACGGAACG [C5U U13A C27G], for which the yeast fitness was 0.557.

Regarding GUUCUGUUGGCGGACUGGUAACGCGUCUCCCUCCUAAGGAGAAGACUGCGGGUUCGAGUCCCGUACGGAACG [C5U U13G A15C], the yeast fitness is 0.509.

As for GUUCUGUUGGCGGAUUGGUAACGCGUCUCCCUCCUAAGGAGAAGACUGCGGGUUCGAGUCCCGUACGGAACG [C5U U13G A15U], the yeast fitness is at most 0.5. With GUUCUGUUGGCGUAAUGGAUACGCGUCUCCCUCCUAAGGAGAAGACUACGGGUUCGAGUACCGUACGGAACG [C5U U19A A20U G48A C60A] the figure was at most 0.5; with GUUCUGUUGGCGUAAAGGUAACGCGUCUCCCUCCUAAGGAGAAGAAUGCGGGUUCGAGUCCCGUACGAAACG [C5U U16A C46A G68A], 0.625; with GUUCUGUCGGCGUAAUGGUAACGCGUCUCCCUCCUAAGGAGAUGACUGCGGGUUCGAGUCCCGUAUGGAACG [C5U U8C A43U C66U], at most 0.5. Regarding GUUCUGUUGGCGUAAUGGAAACGCGUCUCCCUCCUAAGGAGAAGACUGCGGGUUCGAGUCCCGUACGGAACG [C5U U19A], the yeast fitness came to 0.906. As for GUUCUGUUGGCGUAACGGUAACGCGUCUCAUUCCUAAGGAGAAGACUGCGGGUUCGAGUCCCGUACGGAACG [C5U U16C C30A C31U], the yeast fitness was at most 0.5. The result for GUUCUGUUGGCGAAAUGCUAACGCGUCUCGCUCCUAUGGAGAAGAUUGCGGGUUCGAGUCCCGUACGGAACG [C5U U13A G18C C30G A37U C46U] reads at most 0.5. As to GUUCUGUCGGCGUAAUGGUAACGCGUCUCCCUCCUAAGGAGAAGACUGCGGGUUCGAGUCCCGUACGGAACG [C5U U8C], the yeast fitness amounted to 1.07. The result for GUUCUGUGGGCGUAAUGGUAACGCGUCUCCCUCCUAAGGAGAAGACUGCGGGUUCGAGUCCCGUACGGAACG [C5U U8G] reads 0.64; that for GUUCUGUCGGCGUAAUGGUAACGCGUCUCCGUGUUAAGGAGAAGACUGCGGGUUCGAGUCCCGUACGAAACG [C5U U8C C31G C33G C34U G68A], at most 0.5; that for GUUCUGUUGGCGCAAUGGAAUCGAGUCUCCCUCCUAAGGAGAAGACUGCGGGUCCGAGUCCCGUACGGAACG [C5U U13C U19A A21U C24A U54C], at most 0.5. GUUCUGUUGGCGAAAUGGUAACGCGUCUCCCUCCUAAGGAGAAGACUGCGGGUUCGACUCCCGUACGGAACG [C5U U13A G58C]: the yeast fitness came to 0.63. The result for GUUCUGUUGGCGAAAUGGUAACGCGUCUCCCUCCUAAGGAGAAGACUGCGGGUUCGAGUCCCGUACGGAUCG [C5U U13A A70U] reads 0.737. With GUUCUGUCGGGGUAUUGGUAACGCGUCUCCCUCCUAAGGAGAAGACUGUGAGUUCGAGUCCCAUACGGAACG [C5U U8C C11G A15U C49U G51A G63A] the figure was at most 0.5; with GUUCUGUUGGCGUAAAGGUAACGCGUCUCCCUCCUAAGGAGUAGACUGCGGGUUCGAGUCCCGUACGGAACG [C5U U16A A42U], 0.666; with GUUCUGUAGGCGUAAUGCUGACGCGUCUCCCUCCUAAGGAGAAGACUGCGGGUUCGAGUCCCGUACGGAACG [C5U U8A G18C A20G], 0.537. In the case of GUUCUGUUGGCGAAAUGGUAACGCGUCUCCCUCCUAAGGAGAAGACUGCGGGUUCGUGUCCCGUACGGAACG [C5U U13A A57U], the yeast fitness stood at 0.573. For the variant GUUCUGUUGGCGGAAUGGUAACGCGUCUCCCUCCUAAGGAGAAGACUGCGGGUUCGAGUCCCGUACGGAACG [C5U U13G], the yeast fitness stood at 1.02.

Regarding GUUCUGUUGGCGUAAGGGUAACGUGUCUCCCUCCUAAGGAGAAGACUGCGGGUUCGAGUCCCGUACGGAACG [C5U U16G C24U], the yeast fitness was 0.776. With GUUCUGUUGGCGUAACGGUGACGCGUCUCCCUCCUAAGGGGAGGACUGCGGGUUCGAGUCCCGUACCGAACG [C5U U16C A20G A40G A43G G67C] the figure was at most 0.5; with GUUCUGUAGGCGUAAUGCUAACGCGUCUCCCUCCUAAGGAGAAGACUGCGGGUUCGAGUCCCGUACGGAACG [C5U U8A G18C], 0.577.

GUUCUGUUGGCGCAAUGGUAACGCGUCUCUCUCCUAAGGGGAAGACUGCGGGUUAGAGUCCCCUCCGGAACG [C5U U13C C30U A40G C55A G63C A65C]: the yeast fitness was at most 0.5. Consider GUUCUGUUGGCGCAAUGGUAACGGGCCUCCCUCCUCAGGAGAAGACUGCGGGUUGGUGUCCUGUACGGAACG [C5U U13C C24G U26C A36C C55G A57U C62U], for which the yeast fitness is at most 0.5. As to GUUCUGUUGGCGUAACGGUAAGGCGUCUGCCUCCUAAGGAGAAGACUGCGGGUUCGAGUCCCGUACGGAACG [C5U U16C C22G C29G], the yeast fitness is at most 0.5. For GUUCUGUUGGCGUAAGGGUAACGCGUCUCCCUCCUAAGGAGAAGACUGCGCGUUCGCGUCCCGUACGGAACG [C5U U16G G51C A57C], the yeast fitness was at most 0.5.

In the case of GUUCUGUCGGGGUAUUGGUAACGCGUCUCCCUCCUUAAGAGAAGACUGCGGGUUCGAGUCUCGUACGGAUCG [C5U U8C C11G A15U A36U G38A C61U A70U], the yeast fitness was determined as 0.564. Regarding GUUCUGUUGGCGAAAUGGUAACGCGUCUCCCUCCUAAGGAGAGGGCUGCGGGUUCGAGUCCGGUACGGAACG [C5U U13A A43G A45G C62G], the yeast fitness is at most 0.5. For GUUCUGUUGGCGUAACGGUAACGCGUCUACCUCCUAAGGAGAAGACUGCGGGUUCGAGUCCCGUACGGAACG [C5U U16C C29A], the yeast fitness was determined as 0.522. Turning to GUUCUGUUGGCGAAAUGGUAACGCGUCUGCGUCCUAAGGAGAAGACUGCGGGUUCGAGUCCCGUACGGAACG [C5U U13A C29G C31G], the yeast fitness is at most 0.5. On to GUUCUGUUGGCGAAAUGGUAACGCGUCUGCAUCCUAAGGAGAAGACUGCGGGUUCGAGUCCCGUACGGAACG [C5U U13A C29G C31A], for which the yeast fitness stood at 0.593. With GUUCUGUCGGCGUCAUGGUAACGCGUCUCCCUCCUAAGGAGAAGACUGCGGGUUCGAGUCCCGUACGGAACG [C5U U8C A14C], the yeast fitness is at most 0.5. As for GUUCUGUUGGCGCAAUGGAAUCGAGUCUCCCUCCUAAGGAGAAGACUGCGGGUCCGAGCCCCGUAGGGAACG [C5U U13C U19A A21U C24A U54C U59C C66G], the yeast fitness is at most 0.5.

On to GUUCUGUUGGCGCAAUGGUAACGCGUCUCCCUCCUAAGCAGAAGGCUGCGGGUUCGAGUCCCGUACGGAACG [C5U U13C G39C A45G], for which the yeast fitness is at most 0.5. As for GUUCUGUUGGCGGAAUGGUAACGCGUCUCCCUCCUAAGGAGAAAACUGCGGGUUCGUGUCCCGUACGGAACG [C5U U13G G44A A57U], the yeast fitness turned out to be 0.642.
